Measured values taken from ChEMBL document CHEMBL4673177, “Structure-activity relationships of sulfonamides derived from carvacrol and their potential for the treatment of Alzheimer''s disease” (RSC Med Chem, 2020).
Active and inactive are the calls of the source. No cut-off for these calls is given here.

Tests used:
Mus musculus [1] = experiment: Antialzheimer activity in streptozotocin-induced mouse model of memory impairment assessed as median time of avoidance latency descent at 30 mg/kg, ip treated from 3 to 12 days starting from 3 days post initial STZ stimulation and measured on day 16 by avoidance test (reference value: 14 sec); assay type: functional; conditions: time 3-12 day
Outline: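 3-month-old female mice (25.0–30.0 g), STZ given i.c.v. as 3 μL of 2.5 mg mL-1 solution, repeated after 48 h. Vehicle or compound dosed i.p. until day 12. Training: shock 0.4 mA for 2 s on stepping down from the platform. Next-day test session without shock; descent latency timed. Reported as median with interquartile interval. N = 8–10 per group.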

Mus musculus [2] = experiment: Anxiolytic-like activity in STZ-induced mouse model of Alzheimer's disease assessed as open arm time permanency at 30 mg/kg, ip treated from 3 to 12 days starting from 3 days post initial STZ stimulation and measured on day 14 by elevated plus maze test (reference value: 37.6%); assay type: functional; conditions: time 3-12 day
Mus musculus [3] = experiment: Anxiolytic-like activity in STZ-induced mouse model of Alzheimer's disease assessed as open arm frequency at 30 mg/kg, ip treated from 3 to 12 days starting from 3 days post initial STZ stimulation and measured on day 14 by elevated plus maze test (reference value: 51.17%); assay type: functional; conditions: time 3-12 day
[4] = Effect on behavioral activity in STZ-induced mouse model of Alzheimer's disease assessed as rearing at 30 mg/kg, ip treated from 3 to 12 days by open field test (reference value: 53.60 +/- 1.62); assay type: ADME, organism-based; conditions: in vivo, time 3-12 day
[5] = Effect on locomotory activity in STZ-induced mouse model of Alzheimer's disease assessed as number of crossing 30 mg/kg, ip treated from 3 to 12 days by open field test (reference value: 114.00 +/- 3.12); assay type: organism-based; conditions: in vivo, time 3-12 day
Acetylcholinesterase = Acetylcholinesterase (Homo sapiens, UniProt P22303); experiment: Inhibition of AChE (unknown origin) using acetylthiocholine iodide as substrate preincubated for 15 mins followed by substrate addition and measured after 30 mins by Ellman's method
Chain of Acetylcholinesterase (P22303 whole entry): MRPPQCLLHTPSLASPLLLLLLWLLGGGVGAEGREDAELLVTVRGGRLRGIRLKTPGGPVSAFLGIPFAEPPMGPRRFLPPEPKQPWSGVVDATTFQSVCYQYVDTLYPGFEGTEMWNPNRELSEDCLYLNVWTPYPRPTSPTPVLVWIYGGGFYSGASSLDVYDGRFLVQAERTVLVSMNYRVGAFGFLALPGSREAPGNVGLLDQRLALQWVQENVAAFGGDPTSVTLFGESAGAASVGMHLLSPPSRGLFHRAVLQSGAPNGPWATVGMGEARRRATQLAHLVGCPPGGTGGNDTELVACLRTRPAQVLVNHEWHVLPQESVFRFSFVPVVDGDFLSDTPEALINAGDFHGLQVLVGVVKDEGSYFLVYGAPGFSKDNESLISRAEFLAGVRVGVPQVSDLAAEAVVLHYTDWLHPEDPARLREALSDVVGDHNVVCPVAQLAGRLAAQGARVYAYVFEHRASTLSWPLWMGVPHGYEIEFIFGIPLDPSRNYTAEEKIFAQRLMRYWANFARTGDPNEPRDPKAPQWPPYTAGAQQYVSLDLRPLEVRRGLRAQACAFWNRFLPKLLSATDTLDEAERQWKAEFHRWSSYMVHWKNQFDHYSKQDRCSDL

Mus musculus [6] = experiment: Antioxidant activity in STZ-induced mouse model of Alzheimer's disease assessed as increase in GSH level in brain at 30 mg/kg, ip treated from 3 to 12 days starting from 3 days post initial STZ stimulation and measured on day 17 by spectrophotometric method; assay type: functional, organism-based; conditions: time 3-12 day
Outline: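 Brains collected one day after the last behavioural test, homogenized in phosphate buffer pH 7.4 and spun at 3000g for 15 min. Whole-brain GSH in the supernatant measured by a modified Beutler method, absorbance at 412 nm. Quantified against a GSH standard curve (5–50 μg); expressed as nmol GSH/mg protein.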

Mus musculus [7] = experiment: Antioxidant activity in STZ-induced mouse model of Alzheimer's disease assessed as reduction in TBARS level in brain at 30 mg/kg, ip treated from 3 to 12 days starting from 3 days post initial STZ stimulation and measured on day 17 by spectrophotometric method; assay type: functional, organism-based; conditions: time 3-12 day
Outline: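 After the final behavioural test, brain homogenate (phosphate buffer pH 7.4, 3000g for 15 min) used for TBARS. The mixture was vortexed and centrifuged at 4000g for 10 min. The organic layer was read at 532 nm.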

Mus musculus [8] = experiment: Anxiolytic-like activity in STZ-induced mouse model of Alzheimer's disease assessed as open arm time permanency at 0.5 mg/kg, ip treated from 3 to 12 days starting from 3 days post initial STZ stimulation and measured on day 14 by elevated plus maze test (reference value: 37.6%); assay type: functional; conditions: time 3-12 day
Outline: (§1)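 Female mice given STZ i.c.v. twice (48 h apart) were treated i.p. until day 12. Each mouse was placed in the centre of the elevated plus maze facing a closed arm and observed for 5 min. N about 8–10 per group.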

Mus musculus [9] = experiment: Anxiolytic-like activity in STZ-induced mouse model of Alzheimer's disease assessed as open arm frequency at 0.5 mg/kg, ip treated from 3 to 12 days starting from 3 days post initial STZ stimulation and measured on day 14 by elevated plus maze test (reference value: 51.17%); assay type: functional; conditions: time 3-12 day; outline: as §1
[10] = Effect on locomotory activity in STZ-induced mouse model of Alzheimer's disease assessed as number of crossing 0.5 mg/kg, ip treated from 3 to 12 days by open field test (reference value: 114.00 +/- 3.12); assay type: organism-based; conditions: in vivo, time 3-12 day
[11] = Effect on behavioral activity in STZ-induced mouse model of Alzheimer's disease assessed as rearing at 0.5 mg/kg, ip treated from 3 to 12 days by open field test (reference value: 53.60 +/- 1.62); assay type: organism-based; conditions: in vivo, time 3-12 day
Mus musculus [12] = experiment: Antialzheimer activity in streptozotocin-induced mouse model of memory impairment assessed as median time of avoidance latency descent at 0.5 mg/kg, ip treated from 3 to 12 days starting from 3 days post initial STZ stimulation and measured on day 16 by avoidance test (reference value: 14 sec); assay type: functional; conditions: time 3-12 day

Compound | Time (Mus musculus [1]) [s] | Activity (Mus musculus [2]) [%] | Activity (Mus musculus [3]) [%] | Activity [4] | Activity [5] | IC50 (Acetylcholinesterase) [µM] | Activity (Mus musculus [6]) | Activity (Mus musculus [7]) | Activity (Mus musculus [8]) [%] | Activity (Mus musculus [9]) [%] | Activity [10] | Activity [11] | Time (Mus musculus [12]) [s]
Cc1cc(S(=O)(=O)NCc2ccccn2)c(C(C)C)cc1O | 72 | 76 | 69.44 | 46.17 | 102.45 | 6.99 |  |  |  |  |  |  | 
Cc1cc(S(=O)(=O)Nc2cnccn2)c(C(C)C)cc1O | 80 | 19.3 | 47.7 | 50.17 | 108.34 | 7.34 | Active | Active |  |  |  |  | 
Cc1ccc(C(C)C)cc1O [CARVACROL] |  |  |  |  |  | 284 |  |  |  |  |  |  | 
Cc1cc(S(=O)(=O)NN)c(C(C)C)cc1O | 130 | 17.1 | 43.31 | 44.18 | 98.45 | 9.24 | Active | Active |  |  |  |  | 
COc1ccc2c3c1O[C@H]1C[C@@H](O)C=C[C@@]31CCN(C)C2 [GALANTAMINE] |  |  |  |  |  |  |  |  | 6.6 | 22.3 | 122.5 | 54.23 | 122.5
Cc1cc(S(=O)(=O)N2CCOCC2)c(C(C)C)cc1O | 116.5 | 14.3 | 25.11 | 43.8 | 116.3 | 5.64 | Active | Active |  |  |  |  | 
Cc1cc(S(=O)(=O)Nc2ccccc2O)c(C(C)C)cc1O | 107 | 42 | 41.9 | 44.56 | 107 | 8.74 | Active | Active |  |  |  |  | 
